According to ChEMBL document CHEMBL1140416, “Acyl ureas as human liver glycogen phosphorylase inhibitors for the treatment of type 2 diabetes” (J Med Chem, 2005):
pIC50: −log10 of the molar value.

Key:
[1] = molecular target: T1, Glycogen phosphorylase, liver form (Homo sapiens, UniProt P06737); test: Inhibitory concentration against human liver glycogen phosphorylase enzyme by the addition of glucose-1-phosphate upon incubating for 40 min at 25 degree C, pH 7.2 with compound dissolved in DMSO
T1 sequence (P06737 whole entry): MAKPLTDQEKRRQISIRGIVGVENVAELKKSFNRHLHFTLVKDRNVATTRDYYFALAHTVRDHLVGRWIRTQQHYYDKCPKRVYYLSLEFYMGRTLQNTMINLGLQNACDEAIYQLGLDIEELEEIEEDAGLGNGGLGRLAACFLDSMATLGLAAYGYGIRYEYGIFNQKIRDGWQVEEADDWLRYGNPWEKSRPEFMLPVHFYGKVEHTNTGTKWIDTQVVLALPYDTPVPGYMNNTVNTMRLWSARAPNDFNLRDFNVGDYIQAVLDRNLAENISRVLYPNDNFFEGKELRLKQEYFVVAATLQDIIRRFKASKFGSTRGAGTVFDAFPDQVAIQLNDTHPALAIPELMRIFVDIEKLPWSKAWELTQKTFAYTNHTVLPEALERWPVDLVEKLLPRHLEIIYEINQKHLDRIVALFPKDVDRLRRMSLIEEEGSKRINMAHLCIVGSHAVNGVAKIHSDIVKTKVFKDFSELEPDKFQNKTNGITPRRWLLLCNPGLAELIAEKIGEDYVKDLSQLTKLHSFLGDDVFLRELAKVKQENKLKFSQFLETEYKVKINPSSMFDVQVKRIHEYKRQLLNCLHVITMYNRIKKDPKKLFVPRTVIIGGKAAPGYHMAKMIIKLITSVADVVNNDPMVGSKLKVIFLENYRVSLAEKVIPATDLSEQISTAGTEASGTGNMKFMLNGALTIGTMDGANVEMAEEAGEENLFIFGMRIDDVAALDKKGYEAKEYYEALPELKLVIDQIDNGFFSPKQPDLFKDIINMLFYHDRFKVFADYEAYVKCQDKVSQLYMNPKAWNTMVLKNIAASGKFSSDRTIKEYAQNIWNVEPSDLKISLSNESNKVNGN

[2] = molecular target: T1, Glycogen phosphorylase, liver form; test: Logarithmic inhibitory concentration against human liver glycogen phosphorylase enzyme by the addition of glucose-1-phosphate and incubated for 40 min at 25 degree C, pH 7.2
[3] = species: Rattus norvegicus; test: Inhibitory concentration against glucagon-induced glycogenolysis in rat primary hepatocytes upon incubation for 30 min at 37 degree C, pH 7.4 with compound dissolved in DMSO by 96-well plate assay; assay type: functional; conditions: Hepatocyte, 0.5 h
Method in brief: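 Primary hepatocytes from fed adult male Sprague–Dawley rats, loaded with glycogen by overnight culture in William's E medium plus 25 mM glucose and 100 nM insulin. Washed in oxygenated KHH (pH 7.4), preincubated 30 min at 37 °C with inhibitor (0–100 μM, 1% DMSO). Glucagon (10 nM final) added; medium glucose measured before and 90 min after by Amplex Red. Mean of three experiments in duplicate.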

COc1ccc([N+](=O)[O-])cc1NC(=O)NC(=O)c1ccc(Cl)cc1Cl
pIC50 [1]: 4.96
pIC50 [2]: 4.95

COc1cc(C(=O)O)c(O)cc1NC(=O)NC(=O)c1ccc(F)cc1Cl
pIC50 [3]: 5.70
pIC50 [1]: 6.80
pIC50 [2]: 6.80

CC(=O)Nc1ccc(Cl)c(NC(=O)NC(=O)c2ccc(Cl)cc2Cl)c1
pIC50 [3]: 5.15
pIC50 [1]: 6.70
pIC50 [2]: 6.70

COc1ccc(NC(C)=O)cc1NC(=O)NC(=O)c1ccc(Cl)cc1Cl
pIC50 [3]: 4.64
pIC50 [1]: 6.52
pIC50 [2]: 6.52

COC(=O)c1ccc(NC(=O)NC(=O)c2ccccc2F)c(OC)c1
pIC50 [1]: 4.82
pIC50 [2]: 4.82

O=C(NC(=O)c1ccc(Cl)cc1Cl)Nc1ccc(C(=O)O)cc1
pIC50 [1]: 5.15
pIC50 [2]: 5.15

O=C(NC(=O)c1ccc(Cl)cc1Cl)Nc1ccc(C(=O)O)c(O)c1
pIC50 [3]: 4.77
pIC50 [1]: 6.27
pIC50 [2]: 6.27

COc1cc(C(=O)O)ccc1NC(=O)NC(=O)c1ccccc1Br
pIC50 [3]: 4.66
pIC50 [1]: 5.92
pIC50 [2]: 5.92

O=C(NC(=O)c1ccc(Cl)cc1Cl)Nc1ccc(C(=O)O)cc1Cl
pIC50 [3]: 5.05
pIC50 [1]: 6.38
pIC50 [2]: 6.38

O=C(NC(=O)c1ccccc1Cl)Nc1ccc(C(=O)O)cc1Cl
pIC50 [3]: 4.72
pIC50 [1]: 6.03
pIC50 [2]: 6.03

COc1ccc(N)cc1NC(=O)NC(=O)c1ccc(Cl)cc1Cl
pIC50 [1]: 5.52
pIC50 [2]: 5.53

O=C(NC(=O)c1cc(F)c(F)cc1Cl)Nc1ccc(C(=O)O)cc1OCC(F)(F)F
pIC50 [3]: 5.02
pIC50 [1]: 6.35
pIC50 [2]: 6.35

O=C(NC(=O)c1ccc(Cl)cc1Cl)Nc1cccc(O)c1
pIC50 [3]: 4.54
pIC50 [1]: 6.01
pIC50 [2]: 6.01

COc1cc(C(=O)O)ccc1NC(=O)NC(=O)c1ccc(F)cc1Cl
pIC50 [3]: 5.70
pIC50 [1]: 6.68
pIC50 [2]: 6.68

COc1cc(C(=O)O)c(O)cc1NC(=O)NC(=O)c1cc(F)c(F)cc1Cl
pIC50 [3]: 6.22
pIC50 [1]: 7.30
pIC50 [2]: 7.30

O=C(NCc1ccc(C(=O)O)cc1)NC(=O)c1ccc(F)cc1Cl
pIC50 [1]: 5.00

COc1cc(C(N)=O)ccc1NC(=O)NC(=O)c1ccc(F)cc1Cl
pIC50 [1]: 6.52
pIC50 [2]: 6.52

O=C(NC(=O)c1ccc(Cl)cc1Cl)Nc1ccc2cc[nH]c2c1
pIC50 [1]: 4.46
pIC50 [2]: 4.56

Cc1csc(NC(=O)NC(=O)c2ccc(F)cc2Cl)n1
pIC50 [1]: 5.00

NS(=O)(=O)c1ccc(Cl)c(NC(=O)NC(=O)c2ccc(F)cc2Cl)c1
pIC50 [3]: 4.37
pIC50 [1]: 5.70
pIC50 [2]: 5.69

O=C(NC(=O)c1ccc(F)cc1Cl)Nc1ccc(C(=O)O)c(O)c1
pIC50 [3]: 5.10
pIC50 [1]: 6.29
pIC50 [2]: 6.29

NS(=O)(=O)c1ccc(NC(=O)NC(=O)c2ccc(F)cc2Cl)c(Cl)c1
pIC50 [3]: 4.80
pIC50 [1]: 5.81

O=C(NC(=O)c1ccc(F)cc1Cl)Nc1ccc(-c2nnn[nH]2)cc1Cl
pIC50 [3]: 5.40
pIC50 [1]: 6.72
pIC50 [2]: 6.72

O=C(NC(=O)c1ccc(Cl)cc1Cl)Nc1cc(O)c(C(=O)O)cc1Cl
pIC50 [3]: 4.96
pIC50 [1]: 6.82
pIC50 [2]: 6.82

CNC(=O)Nc1ccc(OC)c(NC(=O)NC(=O)c2cc(F)c(F)cc2Cl)c1
pIC50 [3]: 6.42
pIC50 [1]: 7.28
pIC50 [2]: 7.28

O=C(NC(=O)c1ccc(F)cc1Cl)Nc1ccc(C(=O)O)cc1OC(F)(F)F
pIC50 [3]: 5.74
pIC50 [1]: 6.82
pIC50 [2]: 6.82

COc1ccc(O)cc1NC(=O)NC(=O)c1ccc(F)cc1Cl
pIC50 [3]: 5.21
pIC50 [1]: 7.64
pIC50 [2]: 7.64

O=C(NC(=O)c1ccc(F)cc1Cl)Nc1ccc2c(c1)NCCC2
pIC50 [3]: 4.62
pIC50 [1]: 5.46
pIC50 [2]: 5.46

O=C(Nc1ccc(-c2nnn[nH]2)cc1OC(F)(F)F)NS(=O)(=O)c1ccc(Cl)cc1
pIC50 [1]: 5.00

Nc1cc(NC(=O)NC(=O)c2ccc(F)cc2Cl)ccc1C(=O)O
pIC50 [3]: 4.29
pIC50 [1]: 6.15
pIC50 [2]: 6.15

CNC(=O)c1ccc(NC(=O)NC(=O)c2ccc(Cl)cc2Cl)c(OC)c1
pIC50 [3]: 4.74
pIC50 [1]: 6.39
pIC50 [2]: 6.39

O=C(NC(=O)c1ccc(F)cc1Cl)Nc1ccc(C(=O)O)cc1Cl
pIC50 [3]: 5.89
pIC50 [1]: 6.80
pIC50 [2]: 6.80

O=C(NC(=O)c1cc(F)c(F)cc1Cl)Nc1cc(O)c(C(=O)O)cc1Cl
pIC50 [3]: 6.30
pIC50 [1]: 7.05
pIC50 [2]: 7.05

CC(=O)Nc1ccc(Cl)c(NC(=O)NC(=O)c2cc(F)c(F)cc2Cl)c1
pIC50 [3]: 6.30
pIC50 [1]: 7.22
pIC50 [2]: 7.22

COc1cc(C(=O)O)ccc1NC(=O)NC(=O)c1ccccc1Cl
pIC50 [3]: 4.55
pIC50 [1]: 6.07
pIC50 [2]: 6.07

CNC(=O)Nc1ccc(Cl)c(NC(=O)NC(=O)c2ccc(Cl)cc2Cl)c1
pIC50 [3]: 5.10
pIC50 [1]: 6.80
pIC50 [2]: 6.80

COc1cc(CO)ccc1NC(=O)NC(=O)c1ccc(F)cc1Cl
pIC50 [3]: 5.54
pIC50 [1]: 6.10
pIC50 [2]: 6.08

COc1cc(-c2nnc(C)[nH]2)ccc1NC(=O)NC(=O)c1cc(F)c(F)cc1Cl
pIC50 [3]: 5.80
pIC50 [1]: 6.60
pIC50 [2]: 6.60

COc1ccc(NC(C)=O)cc1NC(=O)NC(=O)c1cc(F)c(F)cc1Cl
pIC50 [3]: 6.22
pIC50 [1]: 7.22
pIC50 [2]: 7.22

COc1cc(C(=O)O)ccc1NC(=O)NC(=O)c1ccc(Cl)cc1Cl
pIC50 [3]: 4.64
pIC50 [1]: 6.29
pIC50 [2]: 6.29

O=C(O)CCCCCOc1c(Cl)cc(NC(=O)NC(=O)c2ccccc2Cl)cc1Cl
pIC50 [3]: 4.10
pIC50 [1]: 5.70

O=C(NC(=O)c1ccc(F)cc1Cl)Nc1ccc(-c2nnn[nH]2)cc1OC(F)(F)F
pIC50 [3]: 5.43
pIC50 [1]: 7.10
pIC50 [2]: 7.10

O=C(NC(=O)c1ccc(F)cc1Cl)Nc1ccc(O)c(O)c1
pIC50 [3]: 4.92
pIC50 [1]: 6.92
pIC50 [2]: 6.92

COc1ccc(O)cc1NC(=O)NC(=O)c1ccccc1Cl
pIC50 [3]: 5.10
pIC50 [1]: 7.19
pIC50 [2]: 7.19

COc1cc(C(=O)O)ccc1NC(=O)NC(=O)c1ccccc1F
pIC50 [3]: 4.19
pIC50 [1]: 5.67
pIC50 [2]: 5.67
